Measurements reported in the EternaBench riboswitch data.

System: MS2 coat protein
Assay: apparent Kd, MS2 coat protein; higher = weaker binding; RNA-MaP array; FMN 200 µM where present
Method in brief: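 Green signal was scaled to red-channel RNA signal and control-cluster median Fmax, and the apparent Kd was taken as the median of filtered per-cluster binding-curve fits. The binding series used SNAP-549-labelled MS2 coat protein from 0.7 or 1.5 nM, doubling to 3 µM, on designs transcribed by stalled E. coli RNA polymerase on Illumina sequencing-chip clusters. Each series ran without and then with constant ligand in 100 mM Tris-HCl pH 7.5, 80 mM KCl, 4 mM MgCl2, BSA, DTT, yeast tRNA and Tween-20.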

[1] = designed as: OFF switch for flavin mononucleotide, no ligand
[2] = ligand present: flavin mononucleotide, designed as: OFF switch for flavin mononucleotide
[3] = designed as: ON switch for flavin mononucleotide, no ligand
[4] = ligand present: flavin mononucleotide, designed as: ON switch for flavin mononucleotide

Sequence | apparent Kd [1] | apparent Kd [2] | apparent Kd [3] | apparent Kd [4]
AAUAAACUAGGAUAUACAUGAGGAUCACCCAUGUGUCGCCACGUGCUUGCUCACUCGUGUAGAAGGAGUACGGA | 0.0385 µM | 0.0731 µM |  | 
ACCUCACAUGAGGAUCACCCAUGUCAGGAUAUCUAAUGUAGUAGCGUUCCCGACGCUAAGAGAAGGGACAUUAA | 0.0159 µM | 0.022 µM |  | 
AGAUUUGUACAUGAGGAUCACCCAUGUUAAUAGGUGGUUGUCAGAAGGCAUUAAUAGAGUUUUAAUGAGGAUAUGAAUUUACAA |  |  | 1.03 µM | 0.803 µM
GCGGAACAUGAGGAUCACCCAUGUAUCCCAAAUAUGGACUCACAGGAUAUCCCGAGUUGCCAGUGGGAGAAGGGUGACUCCAGA |  |  | 0.0142 µM | 0.00655 µM
GCCCAGCUAGGAUAUCGCACUGCAGACAUGAGGAUCACCCAUGUGAUGAGGUCUGAAUCCCGAGAAGGAGCAUGGA | 0.0178 µM | 0.0417 µM |  | 
AAUUAUUGAUGAGGAUAUUGUGGUGAAACACGACAAGAAGGCAUUAUACACAUGAGGAUCACCCAUGUGAGCCUGAUGCAUAUA | 0.0166 µM | 0.0222 µM |  | 
GAGUGACAUGAGGAUCACCCAUGUGAGGAUAUCGGACGGACCAAAUUAACAAUAAAUGCGAGAAGGCACAUCGG | 0.0585 µM | 0.0816 µM |  | 
AGCAUGCAGUAGGAUAUCGAUCCACAAUAUGAACGAGAAGGACUGACAUGAGGAUCACCCAUGUGCGUCCUAGG | 0.0167 µM | 0.0166 µM |  | 
UGGUACUAGGGAGGAUAUCGGAAGAUACAUGAGGAUCACCCAUGUUUAAGAAUGCCGAGAGGCAACUAGAAGGCCCUAGUACCU |  |  | 0.00664 µM | 0.00613 µM
CCGAGGCGAGGAUAUAUGAAGGACACAACAUUUAGGGUAAGACAUGAGGAUCACCCAUGUAGAAGGCGCGACGC | 0.0634 µM | 0.0558 µM |  | 
ACAUAGUAAGGAUAUGCUGCUCGUCACUUGCGUGAUGAGUAGCAGAAGGUACAUGAGGAUCACCCAUGUAAAAA | 0.0253 µM | 0.0191 µM |  | 
GCACUUAGAGUUGAACCGUUACUAACAUGAGGAUCACCCAUGUAGGAUAUGCUAAUAGUAUUGAAGCAGAAGGACACUAAGUGC | 0.00546 µM | 0.00588 µM |  | 
AAGAAGGACGCAGGAUAUCCAGGACCUCCCGCAGGAGAAGGGCGAGACACGUGGAUCACCCAGACAUGAGGAUCACCCAUGUAG | 0.0156 µM | 0.0142 µM |  | 
AGAUUUGUACAUGAGGAUCACCCAUGUUAAUAGGUGGUUGUCAGAAGGCAUUAUUAGAGUUUUAAUGAGGAUAUGAAUUUACAA |  |  |  | 0.541 µM
GGAUGACAAAGUCAUCCAAUUCGAACAUGAGGAUCACCCAUGUAGGAUAUCGUACUCAAAGAGUACGAGAAGGACAUGUGCUUU | 0.0403 µM | 0.154 µM |  | 
UUGCGCUGUCGAGAGGAUAUGCGGUGUUGGACAUGAGGAUCACCCAUGUUUGCGAUAGCUUUACGGUAGAAGGCUCUUCAGCUGC |  |  | 0.0639 µM | 0.0359 µM
CUGCGCUAGGAGAAGGGCUAGAGUGUGAUAUAUUUGCCCGCGAGCACAUGAGGAUCACCCAUGUAGCAGGAUAUCCAAGCCGAU | 0.00803 µM | 0.0165 µM |  | 
AGCACGAAAGUGCAACGAUGUACGAGAAGGACAUGAGGAUCACCCAUGUUGCUGUAACUGCUUAUGUAGGAUAUCGUACAUCGA |  | 0.00701 µM |  | 
AAUGUGUCAGGAUAUAGUAGACUCCUUGGAACGGUAGUCAGUUAGAAGGGACAUGAGGAUCACCCAUGUCGAGU | 0.0193 µM | 0.0196 µM |  | 
GGAUGAGAAACUCAUCCAAUACGAACAUGAGGAUCACCCAUGUAGGAUAUGCUACUCAAAGAGUAGCAGAAGGACAUGUGCCUU | 0.03 µM | 0.254 µM |  | 
GCGUAACAUGAGGAUCACCCAUGUGCCCGAGAAUUCGGGCCGAGAAGGGUGACCGGUCGUAUGGCACAGGAUAUCGACGUUGUG |  |  | 0.0306 µM | 0.0134 µM
AGCGUACAAGCUAACAUGAGGAUCACCCAUGUGGACUCAUGCGAGGAUAUCGGGAAGGAGGAUUCCGAGAAGGUGCGGUGAGCC |  |  | 0.148 µM | 0.0381 µM
GGAUAGGACAGAGGAUAUACGGAUAGGAUCUACUAUCUUUCUCAAAUAACAUGAGGAUCACCCAUGUAGAAGGCUGUCCUAUCG | 0.0215 µM | 0.122 µM |  | 
AGAUAACACCAGAAGGACAUGAGGAUCACCCAUGUAGGAUAUGGGCAUCACUCGAGAAAGAUACGACCAAAGGGACACGCGGUC |  |  | 0.124 µM | 0.00997 µM
GGACGUCUCAUUAACAUGAGGAUCACCCAUGUCAAAAGACAUGAGGAUAUGGAACCUAAUUGGUUCCAGAAGGCAUGGACGUCC |  |  | 0.802 µM | 0.0626 µM
AACAUGAGGAUCACCCAUGUCCCACCAGAAGGCUGGCGGCCACGGUAACGGCCGUGGCAAAUAACAGAGGAUAUGGUGAAUGCA |  |  | 0.0663 µM | 0.0179 µM
CCGCAAAAUGAGGAUAUCGUAUCGGAUACGAUACGAGAAGGCGUAACAUGAGGAUCACCCAUGUGUCCUAGCGG | 0.0143 µM | 0.0172 µM |  | 
AGCUGUGGCCGAGGAUAUCUAAAUUCUUAAAACGAAAUAUAAUCGAACAUGAGGAUCACCCAUGUAGAGAAGGCGGUCUCAGCA | 0.0198 µM | 0.0207 µM |  | 

Sequence | apparent Kd [1] | apparent Kd [2] | apparent Kd [3] | apparent Kd [4]
CCUGUCGCAUGAGGAUAUGGUCAGCUUUGCUGACCAGAAGGCAUGUCGAUAGACAUGAGGAUCACCCAUGUAGUAAAGACAGGA |  |  | 0.831 µM | 0.0573 µM
AGUGACUACGUAGGAUAUUAAUUCAUGGACUACAUGAGGAUCACCCAUGUUUAUUUAACAUCAGCUAAGAAGGACGUGGUCACA |  |  | 0.0166 µM | 0.0085 µM
GUAGCUUCAUUUAUACAUGAGGAUCACCCAUGUUACAUGGGUAAGGAUAUUGAUGUUAUGAUUAUCAAGAAGGUACUAUGCUAC |  |  | 0.663 µM | 0.0396 µM
AAACCUAUAGGAUAUACAUGAGGAUCACCCAUGUUGCGAUUUUUUAGGUAACAGAUCCGUAGAAGGGUAGGUUA | 0.0238 µM | 0.0576 µM |  | 
CUGAGGUCAGGAUAUGCAUGGCGGGACUUGCGUCGUGGCGUGCAGAAGGGACAUGAGGAUCACCCAUGUGGAGU | 0.165 µM | 0.287 µM |  | 
GGAAAACAUGAGGAUCACCCAUGUGAGGAUAUCGAUGUCCAACCACCCGUGCGGGACUCGAGAAGGCACUUGGA | 0.0534 µM | 0.146 µM |  | 
GGCGGUCCUUAAUGCACCUGCACAUGAGGAUCACCCAUGUACAGAAGGGCCAGCACCGAAGUAUGGCAGGAUAUGUCGCACGAG | 0.00756 µM | 0.0101 µM |  | 
AAUCAGCGAGGAUAUACAGAUUCUGGGUGCGGCUCGGCGAGACAUGAGGAUCACCCAUGUAGAAGGUGCUAGCC | 0.0379 µM | 0.0438 µM |  | 
UGAUAACAUGUAGGAUAUGCAGCAUUGACCACUGCAGAAGGACAUGAGGAUCACCCAUGUAGCCGUACUAUGGGAUCACGCAAU | 0.0477 µM | 0.232 µM |  | 
ACAUGAGGAUCACCCAUGUAUUUGUAGGAUAUACUCUAUUGUUUAUUACUCUAGUUAAAAUGUUUGUAGAAGGACAUUACAUGA | 0.00681 µM | 0.00738 µM |  | 
GAUCAACAUGAGGAUCACCCAUGUGAGGAUAUGAUACUAUGUACUUCGGUACAUAGUAUCAGAAGGCAUAUGAA | 0.0567 µM | 0.0985 µM |  | 
GCAGAGCUAGGAUAUGCUGGGCUGCAGUAAAAUGGUCACUCACAUGAGGAUCACCCAUGUAGAAGGAGCAGUGU | 0.0265 µM | 0.04 µM |  | 
UACGUUCUACGCGACAUGAGGAUCACCCAUGUUAGCCGAUCACAGGAUAUGUUGGAGCCGGUCGAACAGAAGGGUGAGUCUGCU |  |  | 0.0388 µM | 0.0389 µM
CAACCGUUGCAGAAGGUUAAAUAAUUUCUCAUCUUGUUUACAUGAGGAUCACCCAUGUAUUUGUUGAAGGAUAUGCAAGGGUUG | 0.00696 µM | 0.0066 µM |  | 
CAGGUAGACUGAGGAUAUACAUGACUUAGUCUAUCUAGGUCAUAAACCACAUGAGGAUCACCCAUGUAGAAGGCAGUCUGCCUG | 0.017 µM | 0.0198 µM |  | 
CCUGGUUGGUAAGGAUAUCCUACACUAUUCUGACCCGUGCAAGCUACAUGAGGAUCACCCAUGUGGGAGAAGGUGCGUCAACGU | 0.0128 µM | 0.012 µM |  | 
AGGCAAUCAGGAUAUACAUGAGGAUCACCCAUGUGUACAAAGCACAUCCGAUCUAGAUGUAGAAGGGAUAUGCA | 0.0191 µM | 0.0358 µM |  | 
AAUUGACACGUAGGAUAUCGCUCUUAAUUAACACGAGAAGGACGUACAUGAGGAUCACCCAUGUUAAAUGGUGUAGUUUAGUUG | 0.0455 µM | 0.123 µM |  | 
UGUCGGAGCAGAGGAUAUUACAUGAGGAUCACCCAUGUAUGAACCAAUAGCUGGAAACAGCAAUGUAAGAAGGCUGCUACGACA | 0.0122 µM | 0.153 µM |  | 
UGGUACUAGGGAGGAUAUGGGAAGAUACAUGAGGAUCACCCAUGUUUAAGAAUGCCGAGAGGCACCUAGAAGGCCCUAGUACCU |  |  | 0.0211 µM | 0.00536 µM
GUAGCAAUCGGAGGAUAUGGGUUAUACAUGAGGAUCACCCAUGUUAAUUUACUAGAAGGCCGAUUGCUACAAGAGCGAAAGCUC |  |  | 0.0108 µM | 0.0057 µM
CGGUACUGAGGAUAUACAUGAGGAUCACCCAUGUGUUCUAGCUAGCGUACUGGCAUUUGUAGAAGGCGGUGCUG | 0.015 µM | 0.0564 µM |  | 
AAAGGGAUUACGGAGGAUAUGGAAAAAAAAACAUGAGGAUCACCCAUGUCAAAAAAAAAAAAGGACCAGAAGGCCGUAAUCUCAAA |  |  | 0.0273 µM | 0.0189 µM
AAAAAGGUAGGAUAUACGAAAAAAAAGGGUAAAAUAAAUAAACAUGAGGAUCACCCAUGUAGAAGGACCAAAAA | 0.0253 µM | 0.0644 µM |  | 
AUAUCAUACCAAGGAUAUUUAAGAUUUGUGUAGACAUGAGGAUCACCCAUGUGGCGUUAGUCACGGGAGAAGGUGGUAUGAUAU |  |  | 0.978 µM | 0.205 µM
GCGGUGAUCCUAGCUCACAUGAGGAUCACCCAUGUGCAGUUCAAGGAUAUACGUUGCCGCUCCGCGUAGAAGGUGAACUCGCUA | 0.043 µM | 0.0441 µM |  | 
CCUAAACAUGAGGAUCACCCAUGUGAGGAUAUGAUGCAGCAGUGGUCUACGCUGUGCAUCAGAAGGUACAUGGU | 0.0808 µM | 0.12 µM |  | 
